Reference: ChEMBL document CHEMBL1124734, “Chalcogenapyrylium dyes as photochemotherapeutic agents. 2. Tumor uptake, mitochondrial targeting, and singlet-oxygen-induced inhibition of cytochrome c oxidase” (J Med Chem, 1990)

Experiments:
[1] = Partition coefficient (logP); type: physicochemical; details: octanol/water
Procedure, shortened: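 Partitioning measured between n-octanol and water.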

[2] = Ability to inhibit the Mitochondrial cytochrome c Oxidase in isolated mitochondrial suspensions from R3230AC rat mammary adenocarcinomas; set-up: concentration or dose not given beside the values; details: concentration not given here
Procedure, shortened: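 Mitochondria isolated from subcutaneously transplanted R3230AC tumors in female Fischer 344 rats and stored at -70 °C. They were diluted in sucrose/KCl buffer (pH 7.4) to give a 0.45-0.60/min absorbance change of cytochrome c at 550 nm. Dye (10 μM) was added for 5 min in the dark at room temperature, then mitochondria were pelleted and resuspended. Samples were matched by absorbance (~1.5 OD) and irradiated with 375–800 nm light. The initial inhibition rate was taken over the first 5 min of exposure.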

SMILES | logP [1] | inhibition [2] [%]
CC(C)(C)C1=CC(=C/C=C/c2cc(C(C)(C)C)[s+]c(C(C)(C)C)c2)C=C(C(C)(C)C)S1 | 1.97 | 0.045
CC(C)(C)C1=CC(=C/C=C/c2cc(C(C)(C)C)[se+]c(C(C)(C)C)c2)C=C(C(C)(C)C)[Se]1 | 1.92 | 4.2
CC(C)(C)C1=CC(=C/C=C/c2cc(C(C)(C)C)[se+]c(C(C)(C)C)c2)C=C(C(C)(C)C)O1 | – | 2.55
CC(C)(C)C1=CC(=C/C=C/c2cc(C(C)(C)C)[o+]c(C(C)(C)C)c2)C=C(C(C)(C)C)O1 | 2.51 | 0
CC(C)(C)C1=CC(=C/C=C/c2cc(C(C)(C)C)[te+]c(C(C)(C)C)c2)C=C(C(C)(C)C)[Se]1 | 2.41 | 3
CC(C)(C)C1=CC(=C/C=C/c2cc(C(C)(C)C)[te+]c(C(C)(C)C)c2)C=C(C(C)(C)C)O1 | 2.41 | 10.9
CC(C)(C)C1=CC(=C/C=C/c2cc(C(C)(C)C)[te+]c(C(C)(C)C)c2)C=C(C(C)(C)C)[Te]1 | 2.02 | –
CC(C)(C)C1=CC(=C/C=C/c2cc(C(C)(C)C)[se+]c(C(C)(C)C)c2)C=C(C(C)(C)C)S1 | 2.39 | 4.05
CC(C)(C)C1=CC(=C/C=C/c2cc(C(C)(C)C)[s+]c(C(C)(C)C)c2)C=C(C(C)(C)C)O1 | – | 0.03
